Measurements reported in publication PMC7113734 (Antiviral Research, 2016).
Converted amounts (≈) assume the structure as drawn. Read-outs that look alike come from different tables or passages of the source.

How the values were obtained:
[1] = tested on: drug-resistant HIV-1 strains; experiment: Antiviral activity against drug-resistant HIV-1 strains in MT-4; assay type: cell-based; conditions: for EC50: MT-4
[2] = tested on: HL2/3 cells expressing HIV-1 gp120 and gp41 fusing with HeLa-CD4-LTR-β-gal cells; experiment: Fusion inhibition assay; assay type: cell-based; conditions: read-out: Fusion inhibition EC50 ± SD
In short: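 HeLa-CD4-LTR-β-Gal cells incubated with test compound for 1 h at 37°C/5% CO2, then co-cultured 48 h with HL2/3 cells. Cells lysed and β-galactosidase expression measured by chemiluminescent Gal-Screen.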

[3] = tested on: drug resistant clinical HIV isolates; experiment: Antiviral activity against drug-resistant HIV-1 in PBMCs; assay type: cell-based; conditions: Human immunodeficiency virus 1, PBMC
HIV strain 92US727 = experiment: Cell-to-cell virus transmission assay in fresh human PBMCs; assay type: cell-based, HIV-1
In short: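 HIV-infected fresh human PBMCs treated 3 days with six concentrations of test compound. Passaged every 3 days for three passages at fixed compound concentration; 80% of culture volume replaced with fresh compound-containing medium and uninfected cells. Cell-free supernatants collected on sub-culture days for RT activity and extracellular p24 antigen. TCID50 per passage by endpoint dilution.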

HIVIIIB = experiment: Cell-to-cell virus transmission assay in CEM-SS cells; assay type: cell-based, HIV-1
[4] = tested on: HIV attachment to HeLa-CD4-LTR-β-gal cells; experiment: Attachment inhibition assay; assay type: cell-based, HIV-1; conditions: Human immunodeficiency virus 1, read-out: Attachment inhibition EC50 ± SD

Question: What does the source list for Cc1cn([C@H]2C[C@H](N=[N+]=[N-])[C@@H](CO)O2)c(=O)[nH]c1=O [AZT, reference compound]?
Answer: EC50 ([1]; Human immunodeficiency virus 1, read-out: Mean EC50 ± SD, positive control, AZT- and NNRTI-resistant, RT 4xAZT/L100I): 4 nM; EC50 ([1]; Human immunodeficiency virus 1, read-out: Mean EC50 ± SD, positive control, AZT- and NNRTI-resistant, RT 4xAZT/Y181C): 7 nM; EC50 ([1]; Human immunodeficiency virus 1, read-out: Mean EC50 ± SD, positive control, Atazanavir-resistant, PR I50L): 1.5 nM; EC50 ([1]; Human immunodeficiency virus 1, read-out: Mean EC50 ± SD, positive control, Didanosine-resistant, RT L74V): 2 nM; EC50 ([1]; Human immunodeficiency virus 1, read-out: Mean EC50 ± SD, positive control, Enfuviritide-resistant, Env V38A/N126K): 1.5 nM; EC50 ([1]; Human immunodeficiency virus 1, read-out: Mean EC50 ± SD, positive control, Indinavir-, Ritonavir-resistant, PR I84V): 2.5 nM; EC50 ([1]; Human immunodeficiency virus 1, read-out: Mean EC50 ± SD, positive control, Indinavir-, Ritonavir-resistant, PR V82A): 3.5 nM; EC50 ([1]; Human immunodeficiency virus 1, read-out: Mean EC50 ± SD, positive control, Indinavir-, Ritonavir-resistant, PR V82F/I84V): 2 nM; EC50 ([1]; Human immunodeficiency virus 1, read-out: Mean EC50 ± SD, positive control, Lamivudine-resistant, RT M184V): 0.55 nM; EC50 ([1]; Human immunodeficiency virus 1, read-out: Mean EC50 ± SD, positive control, NNRTI-resistant, RT K103N/Y181C): 2 nM; EC50 ([1]; Human immunodeficiency virus 1, read-out: Mean EC50 ± SD, positive control, NNRTI-resistant, RT K103N): 0.9 nM; EC50 ([1]; Human immunodeficiency virus 1, read-out: Mean EC50 ± SD, positive control, NNRTI-resistant, RT L100I): 0.65 nM; EC50 ([1]; Human immunodeficiency virus 1, read-out: Mean EC50 ± SD, positive control, NNRTI-resistant, RT V106A): 2 nM; EC50 ([1]; Human immunodeficiency virus 1, read-out: Mean EC50 ± SD, positive control, NNRTI-resistant, RT V108I): 1.5 nM; EC50 ([1]; Human immunodeficiency virus 1, read-out: Mean EC50 ± SD, positive control, NNRTI-resistant, RT V179D): 1 nM; EC50 ([1]; Human immunodeficiency virus 1, read-out: Mean EC50 ± SD, positive control, NNRTI-resistant, RT Y181C): 1 nM; EC50 ([1]; Human immunodeficiency virus 1, read-out: Mean EC50 ± SD, positive control, NNRTI-resistant, RT Y188C): 1.5 nM; EC50 ([1]; Human immunodeficiency virus 1, read-out: Mean EC50 ± SD, positive control, Raltegravir-resistant, IN Q148H/G140S): 2 nM; EC50 ([1]; Human immunodeficiency virus 1, read-out: Mean EC50 ± SD, positive control, Saquinavir-resistant, PR G48V/L90M): 3.5 nM

Question: For enfuvirtide [reference compound], which EC50 [2] is on record?
Answer: 80 nM

Question: Which results are given for Cc1nnc(C(=O)NC(C)(C)c2nc(C(=O)NCc3ccc(F)cc3)c(O)c(=O)n2C)o1 [Raltegravir, reference compound]?
Answer: EC50 ([3]; read-out: PBMC/HIV-1 EC50 ± SD, Multi-drug resistant AD. MDR): 2980 ± 540 nM; EC50 ([3]; read-out: PBMC/HIV-1 EC50 ± SD, Multi-drug resistant MDR769): 2370 ± 1510 nM; EC50 ([3]; read-out: PBMC/HIV-1 EC50 ± SD, NNRTI-resistant A17R): 1990 ± 40 nM; EC50 ([3]; read-out: PBMC/HIV-1 EC50 ± SD, NNRTI-resistant N119): 3540 ± 890 nM; EC50 ([3]; read-out: PBMC/HIV-1 EC50 ± SD, PI-resistant 144-44): 3870 ± 3250 nM; EC50 ([3]; read-out: PBMC/HIV-1 EC50 ± SD, PI-resistant 1002-60): 2970 ± 230 nM; EC50 ([3]; read-out: PBMC/HIV-1 EC50 ± SD, PI-resistant 1022-48): 1320 ± 170 nM; EC50 ([3]; read-out: PBMC/HIV-1 EC50 ± SD, PI-resistant 1026-60): 1770 ± 850 nM; EC50 ([3]; read-out: PBMC/HIV-1 EC50 ± SD, PI-resistant 1064-52): 860 ± 490 nM; EC50 ([3]; read-out: PBMC/HIV-1 EC50 ± SD, Wild Type 92US727): 10500 ± 12700 nM

Question: How did the “Mean EC50 ± SD, positive control” value ([1]; {}) turn out when CC(C)c1nc(CN(C)C(=O)N[C@H](C(=O)N[C@@H](Cc2ccccc2)C[C@H](O)[C@H](Cc2ccccc2)NC(=O)OCc2cncs2)C(C)C)cs1 [RTV, reference compound] was run?
Answer: RTV 0.06 ± 0.02 nM

Question: For CC(C)(C)NC(=O)[C@@H]1C[C@@H]2CCCC[C@@H]2CN1C[C@@H](O)[C@H](Cc1ccccc1)NC(=O)[C@H](CC(N)=O)NC(=O)c1ccc2ccccc2n1 [Saquinavir, reference compound], which RT (HIV strain 92US727; Passage 1, 12.5 nM) is on record?
Answer: 281 cpm

Question: And the TCID50/mL (HIV strain 92US727; Passage 1, 12.5 nM)?
Answer: 3.08 × 10^3 TCID50/mL

Question: And the p24 (HIV strain 92US727; Passage 1, 12.5 nM)?
Answer: 971 pg/mL

Question: What about the RT (HIV strain 92US727; Passage 2, 12.5 nM) of the same compound?
Answer: 1394 cpm

Question: What about the TCID50/mL (HIV strain 92US727; Passage 2, 12.5 nM) of the same compound?
Answer: 8.30 × 10^3 TCID50/mL

Question: What about the p24 (HIV strain 92US727; Passage 2, 12.5 nM) of the same compound?
Answer: 3505 pg/mL

Question: And the RT (HIV strain 92US727; Passage 3, 12.5 nM)?
Answer: 7015 cpm

Question: What about the TCID50/mL (HIV strain 92US727; Passage 3, 12.5 nM) of the same compound?
Answer: 1.09 × 10^5 TCID50/mL

Question: And the p24 (HIV strain 92US727; Passage 3, 12.5 nM)?
Answer: 61,275 pg/mL

Question: And the RT (HIVIIIB; Passage 1, 20 nM)?
Answer: 25 cpm

Question: And the TCID50/mL (HIVIIIB; Passage 1, 20 nM)?
Answer: 0 TCID50/mL

Question: What about the p24 (HIVIIIB; Passage 1, 20 nM) of the same compound?
Answer: 794 pg/mL

Question: And the RT (HIVIIIB; Passage 2, 20 nM)?
Answer: 107 cpm

Question: And the TCID50/mL (HIVIIIB; Passage 2, 20 nM)?
Answer: 0 TCID50/mL

Question: What about the p24 (HIVIIIB; Passage 2, 20 nM) of the same compound?
Answer: 1589 pg/mL

Question: What about the RT (HIVIIIB; Passage 3, 20 nM) of the same compound?
Answer: 68 cpm

Question: What about the TCID50/mL (HIVIIIB; Passage 3, 20 nM) of the same compound?
Answer: 0 TCID50/mL

Question: And the p24 (HIVIIIB; Passage 3, 20 nM)?
Answer: 1085 pg/mL

Question: Which EC50 ([1]; Human immunodeficiency virus 1, read-out: Mean EC50 ± SD, positive control, AZT-resistant, RT 4xAZT (D67N/K70R/T215Y/K219Q)) does the source give for Cc1ccnc2c1NC(=O)c1cccnc1N2C1CC1 [NVP, reference compound] here?
Answer: 35 nM

Question: How did the EC50 [4] turn out when COc1cc(-c2ccc(/N=N/c3ccc4c(S(=O)(=O)O)cc(S(=O)(=O)O)c(N)c4c3O)c(OC)c2)ccc1/N=N/c1ccc2c(S(=O)(=O)O)cc(S(=O)(=O)O)c(N)c2c1O [Chicago sky blue, reference compound] was run?
Answer: 0.64 µg/mL (≈ 0.707 µM)
